In ChEMBL document CHEMBL1124989, “8-Substituted 5-[(aminoalkyl)amino]-6H-v-triazolo[4,5,1-de]acridin-6-ones as potential antineoplastic agents. Synthesis and biological activity” (J Med Chem, 1990):
In brackets after ≈: the same amount, converted by molar mass.

Tests used:
HeLa = assay: In vitro cytotoxicity against HeLa S3 cell lines; assay type: functional, cell-based; conditions: Homo sapiens
P388 [1] = assay: In vivo antileukemic activity against P388 leukemia at dose 100 mp/kg administered intraperitoneally; assay type: functional, Mus musculus
Outline: (§1)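 BDF1 mice implanted ip with 10^6 P388 cells. Compound given ip as aqueous solution containing 3 equiv of L-lactic acid on days 1-5. Activity expressed as T/C (%); T/C ≥ 125% taken as statistically significant antileukemic activity.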

P388 [2] = assay: In vivo antileukemic activity against P388 leukemia at dose 25 mp/kg administered intraperitoneally; assay type: functional, Mus musculus; outline: as §1
P388 [3] = assay: In vivo antileukemic activity against P388 leukemia at dose 12.5 mp/kg administered intraperitoneally (30 days survivors, 3/6); assay type: functional, Mus musculus
P388 [4] = assay: In vivo antileukemic activity against P388 leukemia at dose 12.5 mp/kg administered intraperitoneally; assay type: functional, Mus musculus
P388 [5] = assay: In vivo antileukemic activity against P388 leukemia at dose 50 mp/kg administered intraperitoneally; assay type: functional, Mus musculus; outline: as §1
P388 [6] = assay: In vivo antileukemic activity against P388 leukemia at dose 25 mp/kg administered intraperitoneally (30 days survivors, 2/6)
P388 [7] = assay: In vivo antileukemic activity against P388 leukemia at dose 25 mp/kg administered intraperitoneally (30 days survivors, 3/6)
P388 [8] = assay: In vivo antileukemic activity against P388 leukemia at dose 8 mp/kg administered intraperitoneally; assay type: functional, Mus musculus; outline: as §1
P388 [9] = assay: In vivo antileukemic activity against P388 leukemia at dose 40 mp/kg administered intraperitoneally; assay type: functional, Mus musculus; outline: as §1

| SMILES | IC50 (HeLa) [µg/mL] | other results |
| --- | --- | --- |
| CN(C)CCNc1ccc2nnn3c4ccccc4c(=O)c1c23 | 0.21 (≈ 0.683 µM) | T/C (P388 [1]): 180% |
| O=c1c2cc(Cl)ccc2n2nnc3ccc(NCCNCCO)c1c32 | 0.16 (≈ 0.447 µM) | T/C (P388 [2]): 133% |
| O=C1c2ccccc2C(=O)c2c(NCCNCCO)ccc(NCCNCCO)c21 [AMETANTRONE] | 0.17 (≈ 0.412 µM) | T/C (P388 [3]): 300% |
| Cc1ccc2c(c1)c(=O)c1c(NCCN(C)C)ccc3nnn2c31 | 0.17 (≈ 0.529 µM) | T/C (P388 [1]): 130% |
| CCN(CC)CCNc1ccc2nnn3c4ccccc4c(=O)c1c23 | 0.42 (≈ 1.25 µM) | T/C (P388 [1]): 160% |
| CCN(CC)CCNc1ccc2nnn3c4ccc(OC)cc4c(=O)c1c23 | 0.16 (≈ 0.438 µM) | T/C (P388 [4]): 120% |
| COc1ccc2c(c1)c(=O)c1c(NCCCN(C)C)ccc3nnn2c31 | 0.17 (≈ 0.484 µM) | – |
| COc1ccc2c(c1)c(=O)c1c(NCCNCCO)ccc3nnn2c31 | 0.09 (≈ 0.255 µM) | T/C (P388 [4]): 120% |
| COc1ccc2c(c1)c(=O)c1c(NCCN(C)C)ccc3nnn2c31 | 0.1 (≈ 0.296 µM) | T/C (P388 [2]): 110% |
| CN(C)CCCNc1ccc2nnn3c4ccc(Cl)cc4c(=O)c1c23 | 0.13 (≈ 0.365 µM) | T/C (P388 [5]): 111% |
| CN(C)CCNc1ccc2nnn3c4ccc(Cl)cc4c(=O)c1c23 | 0.1 (≈ 0.293 µM) | T/C (P388 [2]): 110% |
| CN(C)CCNc1ccc2nnn3c4ccc(O)cc4c(=O)c1c23 | 0.1 (≈ 0.309 µM) | T/C (P388 [6]): 260% |
| Cc1ccc2c(c1)c(=O)c1c(NCCCN(C)C)ccc3nnn2c31 | 0.15 (≈ 0.447 µM) | – |
| CCN(CC)CCNc1ccc2nnn3c4ccc([N+](=O)[O-])cc4c(=O)c1c23 | 0.12 (≈ 0.315 µM) | T/C (P388 [4]): 122% |
| CCN(CC)CCNc1ccc2nnn3c4ccc(Cl)cc4c(=O)c1c23 | 0.13 (≈ 0.351 µM) | T/C (P388 [4]): 111% |
| CN(C)CCCNc1ccc2nnn3c4ccccc4c(=O)c1c23 | 0.28 (≈ 0.871 µM) | T/C (P388 [1]): 133% |
| O=c1c2ccccc2n2nnc3ccc(NCCNCCO)c1c32 | 0.29 (≈ 0.897 µM) | T/C (P388 [5]): 133% |
| CN(C)CCCNc1ccc2nnn3c4ccc(O)cc4c(=O)c1c23 | 0.08 (≈ 0.237 µM) | T/C (P388 [7]): 320% |
| CCN(CC)CCNc1ccc2nnn3c4ccc(O)cc4c(=O)c1c23 | 0.05 (≈ 0.142 µM) | T/C (P388 [8]): 190% |
| CCN(CC)CCNc1ccc2nnn3c4ccc(C)cc4c(=O)c1c23 | 0.21 (≈ 0.601 µM) | T/C (P388 [9]): 133% |
| CN(C)CCCNc1ccc2nnn3c4ccc([N+](=O)[O-])cc4c(=O)c1c23 | 0.12 (≈ 0.328 µM) | T/C (P388 [2]): 110% |
| CN(C)CCNc1ccc2nnn3c4ccc([N+](=O)[O-])cc4c(=O)c1c23 | 0.11 (≈ 0.312 µM) | T/C (P388 [2]): 130% |
| O=c1c2cc([N+](=O)[O-])ccc2n2nnc3ccc(NCCNCCO)c1c32 | 0.12 (≈ 0.326 µM) | T/C (P388 [2]): 133% |
| O=c1c2cc(O)ccc2n2nnc3ccc(NCCNCCO)c1c32 | 0.12 (≈ 0.354 µM) | T/C (P388 [4]): 210% |
| Cc1ccc2c(c1)c(=O)c1c(NCCNCCO)ccc3nnn2c31 | 0.24 (≈ 0.711 µM) | – |
